Measured values reported in article PMC3769689 (Journal of medicinal chemistry, 2013).
Entries after “also recorded” stand apart in the source; their conditions may differ.

Key:
mGlu3 [1] = target: T1, mGlu3 (Rattus norvegicus, UniProt P31422); test: mGlu3 calcium mobilization assay; assay type: cell-based
rat IV PK = assay type: in vivo; conditions: plasma
rat microsomal clearance = assay type: in vitro ADME; conditions: for Rat CLHEP: predicted hepatic clearance in vitro; for Rat CLHEP / CLint scaled at 1 µM: rat; for CLint scaled at 1 µM: microsomes
mGlu3 [2] = target: T1, mGlu3; conditions: cited from earlier work
5-HT2B = 5-HT2B (Homo sapiens, UniProt P41595); test: functional activity at 5-HT2B
DAT = DAT (Homo sapiens, UniProt Q01959); test: functional activity at DAT
mGlu3 [3] = target: T1, mGlu3; test: probe dependence, glutamate vs LY379268; assay type: cell-based; conditions: glutamate vs LY379268 as agonist
in vivo rat PK = conditions: 10 mg/kg
mGlu8 = mGlu8 (Homo sapiens, UniProt O00222); test: mGluR selectivity, mGlu8; assay type: cell-based
mGlu3 [4] = target: T1, mGlu3; test: progressive fold shift assay with glutamate; assay type: cell-based
mGlu5 = mGlu5 (Homo sapiens, UniProt P41594); test: mGluR selectivity, mGlu5; assay type: cell-based
mGlu1 = mGlu1 (Homo sapiens, UniProt Q13255); test: mGluR selectivity, mGlu1; assay type: cell-based
mGlu4 = mGlu4 (Homo sapiens, UniProt Q14833); test: mGluR selectivity, mGlu4; assay type: cell-based
[5] = human microsomal clearance; assay type: in vitro ADME
mGlu7 = mGlu7 (Homo sapiens, UniProt Q14831); test: mGluR selectivity, mGlu7; assay type: cell-based
[6] = mouse tissue distribution study; assay type: in vivo; conditions: cassette, IP
Summary of the method: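 Mice received the test compounds together as a cassette by intraperitoneal injection. Plasma and brain tissue were then analysed by LC/MS/MS to measure compound exposure in each and derive the brain-to-plasma ratio.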

mGlu6 = mGlu6 (Homo sapiens, UniProt O15303); test: mGluR selectivity, mGlu6; assay type: cell-based
[7] = metabolite identification; assay type: in vitro ADME

T1 sequence (P31422 23-879): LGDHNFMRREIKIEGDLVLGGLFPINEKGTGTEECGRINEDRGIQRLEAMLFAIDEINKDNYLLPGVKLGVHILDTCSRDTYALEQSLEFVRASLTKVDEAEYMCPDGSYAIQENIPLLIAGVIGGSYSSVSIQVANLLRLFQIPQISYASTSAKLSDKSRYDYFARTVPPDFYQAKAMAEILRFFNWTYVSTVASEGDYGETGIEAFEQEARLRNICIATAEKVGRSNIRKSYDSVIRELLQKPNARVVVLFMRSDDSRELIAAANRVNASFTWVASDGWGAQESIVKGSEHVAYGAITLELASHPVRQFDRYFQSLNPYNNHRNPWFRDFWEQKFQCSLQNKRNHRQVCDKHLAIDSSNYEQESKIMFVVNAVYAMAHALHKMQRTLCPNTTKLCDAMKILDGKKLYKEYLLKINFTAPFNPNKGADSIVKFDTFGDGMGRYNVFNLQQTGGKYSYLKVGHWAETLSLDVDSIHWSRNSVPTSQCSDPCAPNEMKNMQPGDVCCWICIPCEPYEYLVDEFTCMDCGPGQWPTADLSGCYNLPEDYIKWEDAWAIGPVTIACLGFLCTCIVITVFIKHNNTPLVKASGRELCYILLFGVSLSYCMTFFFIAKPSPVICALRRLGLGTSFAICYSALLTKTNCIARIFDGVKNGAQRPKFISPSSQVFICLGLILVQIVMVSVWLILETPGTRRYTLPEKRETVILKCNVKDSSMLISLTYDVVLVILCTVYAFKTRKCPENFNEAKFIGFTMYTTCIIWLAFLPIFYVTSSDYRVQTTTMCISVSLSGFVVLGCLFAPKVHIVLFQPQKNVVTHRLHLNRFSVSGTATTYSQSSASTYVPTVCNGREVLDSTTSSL
mGlu1, sequence (Q13255 19-1194): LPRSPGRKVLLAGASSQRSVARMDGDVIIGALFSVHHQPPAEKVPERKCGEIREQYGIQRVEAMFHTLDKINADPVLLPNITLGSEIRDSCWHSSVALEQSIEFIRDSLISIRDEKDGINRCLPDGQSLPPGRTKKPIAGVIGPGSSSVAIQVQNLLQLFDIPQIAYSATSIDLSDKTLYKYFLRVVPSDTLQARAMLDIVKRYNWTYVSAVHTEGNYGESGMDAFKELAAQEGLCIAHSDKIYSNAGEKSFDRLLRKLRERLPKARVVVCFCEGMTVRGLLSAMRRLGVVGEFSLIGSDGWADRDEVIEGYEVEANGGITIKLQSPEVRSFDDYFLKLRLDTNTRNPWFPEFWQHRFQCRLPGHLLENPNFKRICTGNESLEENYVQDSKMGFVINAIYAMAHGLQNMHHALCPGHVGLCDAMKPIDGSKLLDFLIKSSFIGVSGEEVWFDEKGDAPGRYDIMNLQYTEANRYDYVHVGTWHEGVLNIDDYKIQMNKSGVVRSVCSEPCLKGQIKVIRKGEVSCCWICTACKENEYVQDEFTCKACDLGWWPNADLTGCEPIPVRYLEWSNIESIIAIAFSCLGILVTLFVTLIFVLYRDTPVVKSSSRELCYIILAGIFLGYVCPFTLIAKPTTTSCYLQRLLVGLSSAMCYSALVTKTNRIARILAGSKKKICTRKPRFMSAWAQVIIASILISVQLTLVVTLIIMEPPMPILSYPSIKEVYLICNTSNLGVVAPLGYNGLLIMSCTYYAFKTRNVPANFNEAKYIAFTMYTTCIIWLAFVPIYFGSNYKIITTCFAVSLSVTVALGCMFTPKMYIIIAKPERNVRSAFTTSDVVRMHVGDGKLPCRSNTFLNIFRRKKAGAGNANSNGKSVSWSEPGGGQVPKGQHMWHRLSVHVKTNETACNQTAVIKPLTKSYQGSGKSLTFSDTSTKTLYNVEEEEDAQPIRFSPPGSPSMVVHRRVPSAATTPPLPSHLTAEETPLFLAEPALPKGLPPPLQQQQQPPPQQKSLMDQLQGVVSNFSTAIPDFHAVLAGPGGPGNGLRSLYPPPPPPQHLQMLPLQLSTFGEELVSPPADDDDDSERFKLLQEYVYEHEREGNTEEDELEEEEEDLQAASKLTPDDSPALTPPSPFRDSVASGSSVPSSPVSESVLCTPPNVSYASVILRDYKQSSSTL
mGlu8, sequence (O00222 34-908): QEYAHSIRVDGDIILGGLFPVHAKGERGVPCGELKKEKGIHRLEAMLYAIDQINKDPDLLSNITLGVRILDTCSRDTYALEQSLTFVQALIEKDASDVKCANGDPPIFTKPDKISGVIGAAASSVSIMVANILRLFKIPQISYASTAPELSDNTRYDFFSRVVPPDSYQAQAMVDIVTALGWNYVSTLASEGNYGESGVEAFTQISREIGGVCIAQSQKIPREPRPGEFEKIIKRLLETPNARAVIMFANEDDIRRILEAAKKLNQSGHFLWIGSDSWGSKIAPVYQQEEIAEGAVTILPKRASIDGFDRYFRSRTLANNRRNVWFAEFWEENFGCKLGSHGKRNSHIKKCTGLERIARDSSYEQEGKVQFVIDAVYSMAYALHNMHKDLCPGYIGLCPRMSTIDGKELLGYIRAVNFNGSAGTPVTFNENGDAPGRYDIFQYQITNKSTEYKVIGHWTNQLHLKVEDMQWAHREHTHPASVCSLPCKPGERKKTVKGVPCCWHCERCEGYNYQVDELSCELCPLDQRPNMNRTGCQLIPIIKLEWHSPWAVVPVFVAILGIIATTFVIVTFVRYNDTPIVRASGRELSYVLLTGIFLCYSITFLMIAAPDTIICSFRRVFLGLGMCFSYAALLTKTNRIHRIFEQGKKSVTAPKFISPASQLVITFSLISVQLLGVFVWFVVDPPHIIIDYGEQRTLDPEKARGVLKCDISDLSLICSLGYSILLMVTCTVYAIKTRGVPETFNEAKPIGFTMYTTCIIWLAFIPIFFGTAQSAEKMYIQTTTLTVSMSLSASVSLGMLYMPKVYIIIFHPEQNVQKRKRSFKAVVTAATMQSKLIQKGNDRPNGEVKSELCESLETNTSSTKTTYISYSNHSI
5-HT2B, sequence (P41595 whole entry): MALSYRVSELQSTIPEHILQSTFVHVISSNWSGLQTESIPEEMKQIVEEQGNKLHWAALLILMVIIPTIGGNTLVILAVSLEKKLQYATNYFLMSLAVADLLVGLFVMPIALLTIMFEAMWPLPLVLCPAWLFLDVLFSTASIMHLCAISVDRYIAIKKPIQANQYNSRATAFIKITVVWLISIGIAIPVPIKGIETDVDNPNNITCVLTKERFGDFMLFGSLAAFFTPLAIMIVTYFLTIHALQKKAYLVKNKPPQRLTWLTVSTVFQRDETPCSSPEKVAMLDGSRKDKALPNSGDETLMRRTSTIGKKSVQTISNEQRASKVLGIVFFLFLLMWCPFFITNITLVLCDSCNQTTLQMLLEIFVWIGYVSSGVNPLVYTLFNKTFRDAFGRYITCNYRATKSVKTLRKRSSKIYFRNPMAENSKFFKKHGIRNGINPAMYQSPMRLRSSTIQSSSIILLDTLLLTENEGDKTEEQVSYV
DAT, sequence (Q01959 whole entry): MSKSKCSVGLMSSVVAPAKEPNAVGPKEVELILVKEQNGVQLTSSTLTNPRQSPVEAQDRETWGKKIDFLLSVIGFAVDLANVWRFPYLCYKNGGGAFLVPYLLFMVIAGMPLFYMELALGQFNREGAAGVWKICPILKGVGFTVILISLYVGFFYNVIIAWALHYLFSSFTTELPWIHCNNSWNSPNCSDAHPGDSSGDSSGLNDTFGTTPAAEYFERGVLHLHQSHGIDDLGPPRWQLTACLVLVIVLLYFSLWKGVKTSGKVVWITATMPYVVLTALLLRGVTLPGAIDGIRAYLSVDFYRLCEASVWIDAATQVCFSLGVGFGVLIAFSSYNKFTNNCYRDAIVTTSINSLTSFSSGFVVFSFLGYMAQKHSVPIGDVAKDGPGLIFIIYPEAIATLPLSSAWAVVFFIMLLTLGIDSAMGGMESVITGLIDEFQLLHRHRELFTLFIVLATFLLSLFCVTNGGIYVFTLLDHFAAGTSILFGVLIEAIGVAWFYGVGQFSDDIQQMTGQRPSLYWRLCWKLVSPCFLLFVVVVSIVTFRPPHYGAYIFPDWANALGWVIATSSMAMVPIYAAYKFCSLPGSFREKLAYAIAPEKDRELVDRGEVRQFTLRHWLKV
mGlu6, sequence (O15303 25-877): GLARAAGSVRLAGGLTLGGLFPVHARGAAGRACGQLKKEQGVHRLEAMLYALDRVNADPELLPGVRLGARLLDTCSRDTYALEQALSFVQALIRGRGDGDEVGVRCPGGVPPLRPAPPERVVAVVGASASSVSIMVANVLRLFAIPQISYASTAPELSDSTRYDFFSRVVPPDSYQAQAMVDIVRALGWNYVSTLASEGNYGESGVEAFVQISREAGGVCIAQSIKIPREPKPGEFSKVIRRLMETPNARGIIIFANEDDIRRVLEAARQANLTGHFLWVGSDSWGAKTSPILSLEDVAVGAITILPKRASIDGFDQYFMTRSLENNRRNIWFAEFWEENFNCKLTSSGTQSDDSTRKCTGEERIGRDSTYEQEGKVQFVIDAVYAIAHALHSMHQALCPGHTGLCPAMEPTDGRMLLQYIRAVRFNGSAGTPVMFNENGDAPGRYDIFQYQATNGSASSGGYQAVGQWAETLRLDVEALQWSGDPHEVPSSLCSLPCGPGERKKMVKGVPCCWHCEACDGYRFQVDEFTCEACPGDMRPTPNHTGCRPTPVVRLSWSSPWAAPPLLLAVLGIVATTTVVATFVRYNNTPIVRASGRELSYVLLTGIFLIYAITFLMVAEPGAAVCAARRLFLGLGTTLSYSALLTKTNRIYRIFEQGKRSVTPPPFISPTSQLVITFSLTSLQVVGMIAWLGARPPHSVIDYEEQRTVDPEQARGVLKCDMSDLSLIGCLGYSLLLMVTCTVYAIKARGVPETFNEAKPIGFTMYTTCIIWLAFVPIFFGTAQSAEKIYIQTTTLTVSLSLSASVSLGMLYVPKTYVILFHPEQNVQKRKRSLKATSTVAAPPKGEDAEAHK

With `COc1ccc(C#Cc2ccc(C(=O)N3CCCC(OC)C3)cc2)cc1` (centres unmarked) [8b] the “mGlu3 NAM activity (in words)” value (mGlu3 [1]) was “lost”.
With `COc1ccc(C#Cc2ccc(C(=O)N3CCC[C@@H](O)C3)cc2)cc1` [8d] the Vd (rat IV PK) was 0.22 L/kg, the clearance (rat IV PK) was 6.2 mL/min/kg and the “Rat CLHEP” value (rat microsomal clearance) was 52.7 mL/min/kg. For the same compound, the CLint scaled at 1 µM (rat microsomal clearance) was 214 mL/min/kg.
For `COc1ccc(C#Cc2ccc(C(=O)N3CCC[C@@H](CO)C3)cc2)cc1` [compound 3], the “selectivity vs. mGlu2” value (mGlu3 [2]) is listed as greater than 15 fold.
With `COc1ccc(C#Cc2ccc(C(=O)N3CCC[C@@H](O)C3)c(F)c2)cc1` [compound 9] the “functional activity at 5-HT2B” value (5-HT2B) was “no functional activity”, the “functional activity at DAT” value (DAT) was “no functional activity” and the probe dependence (mGlu3 [3]) was “no differences; also recorded: equipotent and efficacious”. For the same compound, the “Brain AUC0-6” value (in vivo rat PK; IP, 0-6 h) was 9.6 µM·h, the Kp (in vivo rat PK; brain and plasma, ip) was 0.3 and the AUC(0-t) (in vivo rat PK; plasma, ip) was 33.1 µM·h. For the same compound, the IC50 (mGlu8) was greater than 30 µM, the “mode of antagonism with respect to glutamate” value (mGlu3 [4]) was “non-competitive antagonism; also recorded: non-competitive decrease in the EC80” and the IC50 (mGlu5) was greater than 30 µM. For the same compound, the IC50 (mGlu1) was greater than 30 µM, the IC50 (mGlu4) was greater than 30 µM and the Vd (rat IV PK) was 0.21 L/kg. For the same compound, the clearance (rat IV PK) was 5.2 mL/min/kg, the “Human CLHEP” value ([5]; predicted hepatic clearance in vitro, human) was 18.9 mL/min/kg and the “stability in human microsomes” value ([5]; words) was “unstable”. For the same compound, the IC50 (mGlu7) was greater than 30 µM, the “mGlu3 NAM activity (in words)” value (mGlu3 [1]) was “sub-micromolar” and the BrainAUC [6] was 3.37 µM. For the same compound, the plasmaAUC [6] was 3.71 µM, the IC50 (mGlu6) was greater than 30 µM and the “Rat CLHEP” value (rat microsomal clearance) was 54.1 mL/min/kg. For the same compound, the CLint scaled at 1 µM (rat microsomal clearance) was 239 mL/min/kg, the “stability in rat microsomes” value (rat microsomal clearance; words) was “unstable” and the major metabolite [7] was “P450-mediated O-demethylation”.
In the case of `COc1ccc(C#Cc2ccc(C(=O)N3CCC[C@@H](O)C3)cc2F)cc1` [compound 10], the “mGlu3 NAM activity (in words)” value (mGlu3 [1]) is reported as “sub-micromolar”.
With `[2H]C([2H])([2H])Oc1ccc(C#Cc2ccc(C(=O)N3CCC[C@@H](O)C3)cc2)cc1` [compound 11] the Vd (rat IV PK) was 0.21 L/kg, the clearance (rat IV PK) was 3.3 mL/min/kg and the “Rat CLHEP” value (rat microsomal clearance) was 40.7 mL/min/kg. For the same compound, the CLint scaled at 1 µM (rat microsomal clearance) was 97.3 mL/min/kg.
For `[2H]C([2H])([2H])Oc1ccc(C#Cc2ccc(C(=O)N3CCC[C@@H](O)C3)c(F)c2)cc1` [compound 12], the Vd (rat IV PK) was 0.18 L/kg, the clearance (rat IV PK) was 2.9 mL/min/kg and the “Rat CLHEP” value (rat microsomal clearance) was 35.9 mL/min/kg.
